Here are results for 27 compounds from article PMC9308755 (Chemmedchem, 2022).

Structures are written as SMILES.

Data set [1] deals with T1, mouse TRPC5 (Mus musculus, UniProt Q9QX29).
T1 sequence (Q9QX29 1-975): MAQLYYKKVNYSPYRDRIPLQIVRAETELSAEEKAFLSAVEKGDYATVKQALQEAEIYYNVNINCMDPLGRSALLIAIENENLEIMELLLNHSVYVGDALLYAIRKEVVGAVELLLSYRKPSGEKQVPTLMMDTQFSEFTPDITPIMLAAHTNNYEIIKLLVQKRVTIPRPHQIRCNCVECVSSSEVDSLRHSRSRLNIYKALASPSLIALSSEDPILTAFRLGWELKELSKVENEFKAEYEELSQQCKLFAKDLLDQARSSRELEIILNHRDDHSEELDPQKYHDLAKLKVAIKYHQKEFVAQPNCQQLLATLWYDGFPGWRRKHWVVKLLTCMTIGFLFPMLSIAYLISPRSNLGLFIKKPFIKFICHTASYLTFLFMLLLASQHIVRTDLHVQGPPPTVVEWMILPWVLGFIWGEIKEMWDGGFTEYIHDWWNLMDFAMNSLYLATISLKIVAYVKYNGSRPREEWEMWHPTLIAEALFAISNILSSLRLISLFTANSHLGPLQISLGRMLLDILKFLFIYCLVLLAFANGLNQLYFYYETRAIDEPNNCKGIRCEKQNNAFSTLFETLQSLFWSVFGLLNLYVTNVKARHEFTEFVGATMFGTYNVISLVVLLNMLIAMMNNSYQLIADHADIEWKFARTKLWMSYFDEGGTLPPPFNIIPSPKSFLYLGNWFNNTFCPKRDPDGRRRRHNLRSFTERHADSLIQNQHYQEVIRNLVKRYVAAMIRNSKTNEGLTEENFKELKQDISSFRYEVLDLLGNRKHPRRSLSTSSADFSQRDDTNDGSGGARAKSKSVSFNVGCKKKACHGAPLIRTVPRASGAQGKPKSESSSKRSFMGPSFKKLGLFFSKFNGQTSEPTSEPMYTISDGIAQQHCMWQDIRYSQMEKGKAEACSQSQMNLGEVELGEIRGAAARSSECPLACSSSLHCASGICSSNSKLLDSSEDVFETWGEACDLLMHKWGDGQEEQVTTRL
The experiment in a line: Syncropatch automated patch clamp, inhibition of riluzole-induced TRPC5 currents. The settings on record: for IC50: TRPC5 IC50, riluzole (30 μM)-induced TRPC5 current; for IC50 / TRPC5 activity (in words): Syncropatch. It counts as cell-based. The method in brief:
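Doxycycline-induced (0.5–1 μg/mL, 3 days) Flp-In T-REx-293 cells stably expressing mouse TRPC5, used in automated patch clamp. 200 ms ramps from −100 to +100 mV every 5–10 s. 30 μM riluzole activates currents and stays present with compound. Only cells with doubly-rectifying currents kept. % inhibition compares 3 ramps after vs before compound, normalized to a reference inhibitor at 3 μM. IC50 from three-parameter fit.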

Data set [2] in a line: Human liver microsome stability. It counts as in vitro ADME. The settings on record: liver microsomes.
Data set [3] is described as follows: Mouse liver microsome stability. The format is in vitro ADME. The settings on record: liver microsomes.
A short description of data set [4]: Human plasma protein binding. It counts as in vitro ADME.
The nature of data set [5]: Mouse plasma protein binding. The format is in vitro ADME.
Data set [6] is described as follows: In vivo rat cassette PK.
The mark [7] stands for this setting: rat, in vivo, intravenous, 0.25 mg/kg.

In the case of `c1ccc(Cn2c(N3CCCC3)nc3ccccc32)cc1` [7 c, 1‐Benzyl‐2‐(pyrrolidin‐1‐yl)‐1H‐benzo[d]imidazole], half-maximal inhibition in data set [1] (IC50) was put at 4.3 ± 1.63 µM. In data set [2], this compound returned a CLint scaled of 164 mL/min/kg and a hCLHEP of 17.9 mL/min/kg. Also, in data set [3], the intrinsic clearance (CLint scaled) came out at 530 mL/min/kg and the mCLHEP is 77.0 mL/min/kg. The compound also yielded a fraction unbound in data set [4] of 0.044. The compound further gave a fraction unbound in data set [5] of 0.036.

On to `CCCNc1nc2ccccc2n1Cc1ccccc1` [7 f, 1‐Benzyl‐N‐propyl‐1H‐benzo[d]imidazol‐2‐amine], for which the IC50 in data set [1] is 0.72 ± 0.21 µM. In data set [2], this compound registered a CLint scaled of 103 mL/min/kg and a hCLHEP of 16.8 mL/min/kg. In data set [3], this compound had a CLint scaled of 796 mL/min/kg and a mCLHEP of 80.9 mL/min/kg. Moreover, in data set [4], the fraction unbound worked out at 0.041. For the same compound, in data set [5], the fraction unbound was determined as 0.108.

With `CC(C)CCNc1nc2ccccc2n1Cc1ccccc1` [7 g, 1‐Benzyl‐N‐isopentyl‐1H‐benzo[d]imidazol‐2‐amine], in data set [1], 1.3 ± 0.31 µM corresponded to half-maximal inhibition (IC50).

As to `CN1CCC(N2CCN(c3nc4ccccc4n3Cc3ccccc3)CC2)CC1` [7 h, 1‐Benzyl‐2‐(4‐(1‐methylpiperidin‐4‐yl)piperazin‐1‐yl)‐1H‐benzo[d]imidazole], the “TRPC5 activity (in words)” value in data set [1] is “not productive”.

Consider `c1ccc(Cn2c(N3CCC4(CC3)CNC4)nc3ccccc32)cc1` [7 i, 7‐(1‐Benzyl‐1H‐benzo[d]imidazol‐2‐yl)‐2,7‐diazaspiro[3.5]nonane], for which the “TRPC5 activity (in words)” value in data set [1] was “not productive”.

Turning to `c1ccc(Cn2c(CCN3CCCC3)nc3ccccc32)cc1` [7 j, 1‐Benzyl‐2‐(2‐(pyrrolidin‐1‐yl)ethyl)‐1H‐benzo[d]imidazole], the “TRPC5 activity (in words)” value in data set [1] is listed as “moderate activity”.

As to `Fc1ccccc1Cn1c(N2CCCC2)nc2ccccc21` [9 a, 1‐(2‐Fluorobenzyl)‐2‐(pyrrolidin‐1‐yl)‐1H‐benzo[d]imidazole], in data set [1], the IC50 worked out at 2.69 µM.

`Fc1cccc(Cn2c(N3CCCC3)nc3ccccc32)c1` [9 b, 1‐(3‐Fluorobenzyl)‐2‐(pyrrolidin‐1‐yl)‐1H‐benzo[d]imidazole]: the IC50 in data set [1] came out at 1.49 ± 0.31 µM.

With `Fc1ccc(Cn2c(N3CCCC3)nc3ccccc32)cc1` [9 c, 1‐(4‐Fluorobenzyl)‐2‐(pyrrolidin‐1‐yl)‐1H‐benzo[d]imidazole], inhibition in data set [1] was half-maximal at 0.59 ± 0.14 µM (IC50).

Compound `Clc1cccc(Cn2c(N3CCCC3)nc3ccccc32)c1` [9 d, 1‐(3‐Chlorobenzyl)‐2‐(pyrrolidin‐1‐yl)‐1H‐benzo[d]imidazole] registered an IC50 in data set [1] of 0.72 ± 0.21 µM.

Regarding `Clc1ccc(Cn2c(N3CCCC3)nc3ccccc32)cc1` [9 e, 1‐(4‐Chlorobenzyl)‐2‐(pyrrolidin‐1‐yl)‐1H‐benzo[d]imidazole], half-maximal inhibition in data set [1] (IC50) was put at 0.44 ± 0.14 µM. In addition, in data set [2], the CLint scaled was 278 mL/min/kg and the hCLHEP is 18.7 mL/min/kg. Also, in data set [3], the CLint scaled was 4260 mL/min/kg and the mCLHEP amounted to 88.2 mL/min/kg. For the same compound, the fraction unbound in data set [4] worked out at 0.013. This compound returned a fraction unbound in data set [5] of 0.013.

Regarding `COc1ccc(Cn2c(N3CCCC3)nc3ccccc32)cc1` [9 f, 1‐(4‐Methoxybenzyl)‐2‐(pyrrolidin‐1‐yl)‐1H‐benzo[d]imidazole], in data set [1], the IC50 was 1.15 ± 0.25 µM.

In turn, `COc1ccc(Cn2c(N3CCCC3)nc3ccccc32)cc1F` [9 g, 1‐(3‐Fluoro‐4‐methoxybenzyl)‐2‐(pyrrolidin‐1‐yl)‐1H‐benzo[d]imidazole] gave an IC50 in data set [1] of 1.78 ± 0.43 µM.

Regarding `Cc1ccc(Cn2c(N3CCCC3)nc3ccccc32)cc1` [9 k, 1‐(4‐Methylbenzyl)‐2‐(pyrrolidin‐1‐yl)‐1H‐benzo[d]imidazole], the IC50 in data set [1] amounted to 0.902 ± 0.34 µM.

Compound `Cc1cccc(Cn2c(N3CCCC3)nc3ccccc32)c1` [9 l, 1‐(3‐Methylbenzyl)‐2‐(pyrrolidin‐1‐yl)‐1H‐benzo[d]imidazole] showed an IC50 in data set [1] of 1.9 µM.

Compound `Fc1cc(Cl)ccc1Cn1c(N2CCCC2)nc2ccccc21` [9 n, 1‐(4‐Chloro‐2‐fluorobenzyl)‐2‐(pyrrolidin‐1‐yl)‐1H‐benzo[d]imidazole] yielded an IC50 in data set [1] of 0.84 ± 0.23 µM. Also, in data set [2], the CLint scaled stood at 239 mL/min/kg and the hCLHEP is reported as 18.5 mL/min/kg. In data set [3], this compound had a CLint scaled of 3200 mL/min/kg and a mCLHEP of 87.6 mL/min/kg. In addition, in data set [4], the fraction unbound is 0.01. Further, the fraction unbound in data set [5] was 0.0217.

In data set [1], `N#Cc1cc(Cn2c(N3CCCC3)nc3ccccc32)ccc1F` [9 o, 2‐Fluoro‐5‐((2‐(pyrrolidin‐1‐yl)‐1H‐benzo[d]imidazol‐1‐yl)methyl)benzonitrile] gave an IC50 of 0.54 ± 0.23 µM. In data set [2], this compound came in with a CLint scaled of 38.1 mL/min/kg and a hCLHEP of 13.2 mL/min/kg. In data set [3], this compound registered a CLint scaled of 370 mL/min/kg and a mCLHEP of 72.5 mL/min/kg. The same compound registered a fraction unbound in data set [4] of 0.068. The compound further yielded a fraction unbound in data set [5] of 0.053. In data set [6] (Rat cassette (0.25 mpk), brain level for Kp), the Brain amounted to 41.8. Moreover, the Plasma in data set [6] (Rat cassette (0.25 mpk), plasma level for Kp) was 69.7. In addition, the Kp in data set [6] (rat, brain/plasma, intravenous, 0.25 mpk) worked out at 0.6. In data set [6] (setting [7]), the C0 was 221 ng/mL, the MRT inf came to 38.5 min, the distribution volume (Vd) was 1.8 L/kg and the clearance is 61.3 mL/min/kg. Besides, the half-life in data set [6] (setting [7]) was 38.4 min. Also, the AUC in data set [6] (rat, plasma, intravenous, 0.25 mg/kg) is 262 ng·h/mL.

On to `Clc1ccc(Cn2c(N3CCCC3)nc3ccccc32)cn1` [9 t, 1‐((6‐Chloropyridin‐3‐yl)methyl)‐2‐(pyrrolidin‐1‐yl)‐1H‐benzo[d]imidazole], for which half-maximal inhibition in data set [1] (IC50) required 3.11 ± 0.94 µM. Besides, the inhibition at 3 µM in data set [1] (read-out: % Inhibition @ 3 μM) stood at 127%.

On to `O=C(c1ccccc1)n1c(N2CCCC2)nc2ccccc21` [9 u, Phenyl(2‐(pyrrolidin‐1‐yl)‐1H‐benzo[d]imidazol‐1‐yl)methanone], for which the “TRPC5 activity (in words)” value in data set [1] is “inactive”.

`O=S(=O)(c1ccccc1)n1c(N2CCCC2)nc2ccccc21` [9 v, 1‐(Phenylsulfonyl)‐2‐(pyrrolidin‐1‐yl)‐1H‐benzo[d]imidazole]: in data set [1], the “TRPC5 activity (in words)” value was “inactive”.

Take `Cc1cc2nc(N3CCCC3)n(Cc3ccccc3)c2cc1C` [14 b, 1‐Benzyl‐5,6‐dimethyl‐2‐(pyrrolidin‐1‐yl)‐1H‐benzo[d]imidazole]: in data set [1], the “TRPC5 activity (in words)” value is “moderate activity” and the IC50 stood at 12.3 µM.

`COc1ccc2c(c1)nc(N1CCCC1)n2Cc1ccccc1` [14 h, 1‐Benzyl‐5‐methoxy‐2‐(pyrrolidin‐1‐yl)‐1H‐benzo[d]imidazole] showed an IC50 in data set [1] of 1.15 ± 0.33 µM.

For `O=c1[nH]ncc(-c2ccc3c(c2)nc(N2CCCC2)n3Cc2ccccc2)c1Cl` [14 n, 5‐(1‐Benzyl‐2‐(pyrrolidin‐1‐yl)‐1H‐benzo[d]imidazol‐5‐yl)‐4‐chloropyridazin‐3(2H)‐one], in data set [1], the “TRPC5 activity (in words)” value was “not as active as 1” and half-maximal inhibition (IC50) required 7.55 ± 2.52 µM.

For the compound `CC1CCCCN1c1nc2ccccc2n1Cc1ccc(Cl)cc1` (stereo not drawn) [16 a, 1‐(4‐Chlorobenzyl)‐2‐(2‐methylpiperidin‐1‐yl)‐1H‐benzo[d]imidazole], the “TRPC5 activity (in words)” value in data set [1] is “not active”.

With `CC1CCN(c2nc3ccccc3n2Cc2ccc(Cl)cc2)CC1` [16 b, 1‐(4‐Chlorobenzyl)‐2‐(4‐methylpiperidin‐1‐yl)‐1H‐benzo[d]imidazole], the “TRPC5 activity (in words)” value in data set [1] is listed as “not active”.

Regarding `O=S1(=O)CCN(c2nc3ccccc3n2Cc2ccc(Cl)cc2)CC1` [16 c, 4‐(1‐(4‐Chlorobenzyl)‐1H‐benzo[d]imidazol‐2‐yl)thiomorpholine‐1,1‐dioxide], the “TRPC5 activity (in words)” value in data set [1] is reported as “not active”.

`C[C@@H]1CCCN1c1nc2ccccc2n1Cc1ccc(Cl)cc1` [16 e, (R)‐1‐(4‐Chlorobenzyl)‐2‐(2‐methylpyrrolidin‐1‐yl)‐1H‐benzo[d]imidazole] showed an IC50 in data set [1] of 2.89 ± 0.7 µM.
